Format in all cases: functional
In test [1] the test system is Rattus norvegicus. The test is described as follows: Antiinflammatory activity in immature rat assessed as inhibition of cantharidin-induced inflammation at 50 ug administered topically to outer surface of ear after 72 hrs relative to control. In outline: (§1)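 Test compounds applied topically to outer ear surface together with cantharidin, groups of 8-10 immature rats (50-60 g). Controls: vehicle-only group and cantharidin-only group. […] Significance vs irritant group by Student's t test or Fieller's theorem.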

Test [2] has as its system Rattus norvegicus. Put plainly: Antiinflammatory activity in immature rat assessed as inhibition of cantharidin-induced inflammation at 100 ug administered topically to outer surface of ear after 72 hrs relative to control. Summed up:
as §1

Test [3] concerns Rattus norvegicus. The test is described as follows: Antiinflammatory activity in immature rat assessed as inhibition of cantharidin-induced inflammation at 200 ug administered topically to outer surface of ear after 72 hrs relative to control. In outline:
as §1

Test [4] has as its system Rattus norvegicus. The test is described as follows: Antiinflammatory activity in immature rat assessed as inhibition of cantharidin-induced inflammation at 400 ug administered topically to outer surface of ear after 72 hrs relative to control. Summed up:
as §1

Test [5] deals with Rattus norvegicus. The test is described as follows: Antiinflammatory activity in immature rat assessed as inhibition of cantharidin-induced inflammation at 800 ug administered topically to outer surface of ear after 72 hrs relative to control. In outline:
as §1

Test [6] deals with Rattus norvegicus. Put plainly: Antiinflammatory activity in rat assessed as reduction in dry ganuloma tissue surrounding implanted cotton pellet at 1000 ug per pellet after 72 hrs relative to control. The arrangement: scale not given: the % may be the effect or the level left. Summed up: (§2)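 Compound dissolved in ethanol, applied to cotton pellets and dried at room temperature. Two pellets implanted sc per rat, ten rats per dose group. Pellets removed at autopsy 72 h later. Activity read as reduction in dry granuloma tissue around pellets vs control group. Significance by Student's t test or Fieller's theorem.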

The subject of test [7] is Rattus norvegicus. Put plainly: Antiinflammatory activity in rat assessed as reduction in dry ganuloma tissue surrounding implanted cotton pellet at 2000 ug per pellet after 72 hrs relative to control. The arrangement: scale not given: the % may be the effect or the level left. In outline: as §2
The test system of test [8] is Rattus norvegicus. The test is described as follows: Antiinflammatory activity in rat assessed as reduction in dry ganuloma tissue surrounding implanted cotton pellet at 4000 ug per pellet after 72 hrs relative to control. The arrangement: scale not given: the % may be the effect or the level left. Summed up:
as §2

Test [9] deals with Rattus norvegicus. Put plainly: Antiinflammatory activity in rat assessed as reduction in dry ganuloma tissue surrounding implanted cotton pellet at 8000 ug per pellet after 72 hrs relative to control. The arrangement: scale not given: the % may be the effect or the level left. Summed up:
as §2

Test [10] has as its system Rattus norvegicus. The test is described as follows: Antiinflammatory activity in immature rat assessed as inhibition of cantharidin-induced inflammation at 5 ug administered topically to outer surface of ear after 72 hrs relative to control. Summed up:
as §1

Test [11] has as its system Rattus norvegicus. Put plainly: Antiinflammatory activity in immature rat assessed as inhibition of cantharidin-induced inflammation at 10 ug administered topically to outer surface of ear after 72 hrs relative to control. Summed up:
as §1

Test [12] relates to Rattus norvegicus. The test is described as follows: Antiinflammatory activity in immature rat assessed as inhibition of cantharidin-induced inflammation at 20 ug administered topically to outer surface of ear after 72 hrs relative to control. In outline:
as §1

For test [13], the system named is Rattus norvegicus. Put plainly: Antiinflammatory activity in immature rat assessed as inhibition of cantharidin-induced inflammation at 40 ug administered topically to outer surface of ear after 72 hrs relative to control. In outline:
as §1

The subject of test [14] is Rattus norvegicus. Put plainly: Antiinflammatory activity in immature rat assessed as inhibition of cantharidin-induced inflammation at 80 ug administered topically to outer surface of ear after 72 hrs relative to control. Summed up:
as §1

The subject of test [15] is Rattus norvegicus. Put plainly: Antiinflammatory activity in rat assessed as reduction in dry ganuloma tissue surrounding implanted cotton pellet at 10 ug per pellet after 72 hrs relative to control. The arrangement: scale not given: the % may be the effect or the level left. Summed up: as §2
Test [16] deals with Rattus norvegicus. The test is described as follows: Antiinflammatory activity in rat assessed as reduction in dry ganuloma tissue surrounding implanted cotton pellet at 20 ug per pellet after 72 hrs relative to control. The arrangement: scale not given: the % may be the effect or the level left. Summed up:
as §2

Test [17] has as its system Rattus norvegicus. The test is described as follows: Antiinflammatory activity in rat assessed as reduction in dry ganuloma tissue surrounding implanted cotton pellet at 40 ug per pellet after 72 hrs relative to control. The arrangement: scale not given: the % may be the effect or the level left. In outline: as §2
Test [18] concerns Rattus norvegicus. Put plainly: Antiinflammatory activity in rat assessed as reduction in dry ganuloma tissue surrounding implanted cotton pellet at 80 ug per pellet after 72 hrs relative to control. The arrangement: scale not given: the % may be the effect or the level left. In outline:
as §2

In test [19] the test system is Rattus norvegicus. Put plainly: Antiinflammatory activity in immature rat assessed as inhibition of cantharidin-induced inflammation at 888 ug administered topically to outer surface of ear after 72 hrs relative to control. In outline:
as §1

For test [20], the system named is Rattus norvegicus. The test is described as follows: Antiinflammatory activity in immature rat assessed as inhibition of cantharidin-induced inflammation at 924 ug administered topically to outer surface of ear after 72 hrs relative to control. Summed up: as §1

As for `NCCCN[C@@H](c1ccccc1)[C@@H](O)c1ccccc1` (racemic), the “inhibition (INH)” value in the test on Rattus norvegicus [1] was 0%; with Rattus norvegicus [2] it was 8%; with Rattus norvegicus [3], 21%; with Rattus norvegicus [4] it was 29%; with Rattus norvegicus [5] it was 51%.
On to `CC(C)=NCCN[C@@H](c1ccccc1)[C@@H](O)c1ccccc1` (relative stereo), for which the “inhibition (INH)” value in the test with Rattus norvegicus [1] was found to be 14%; in the test on Rattus norvegicus [2], 13%; with Rattus norvegicus [3] it was 10%; in the test on Rattus norvegicus [4] it was 59%; in the test on Rattus norvegicus [5], 87%.
In the same order, the values of `CC(=O)NCCN(C(C)=O)[C@@H](c1ccccc1)[C@@H](O)c1ccccc1` (racemic) are 0%, 11%, 9%, 0% and 40%.
In the same order, the values of `O[C@@H](c1ccccc1)[C@@H](NCCN[C@@H](c1ccccc1)[C@@H](O)c1ccccc1)c1ccccc1` are 14%, 0%, 17%, 5% and 0%.
In the same order, the values of `CN(C)CCN[C@@H](c1ccccc1)[C@@H](O)c1ccccc1` (racemic) are 0%, 0%, 8%, 0% and 0%.
With `NCCN[C@@H](c1ccccc1)[C@@H](O)c1ccccc1` (racemic), the “inhibition (INH)” value with Rattus norvegicus [1] is listed as 19%; in the test on Rattus norvegicus [2] it was 19%; in the test on Rattus norvegicus [3] it was 46%; with Rattus norvegicus [4] it was 72%; with Rattus norvegicus [5], 88%. The Activity worked out at 19% in the test with Rattus norvegicus [6], 28% in the test with Rattus norvegicus [7], 44% with Rattus norvegicus [8] and 49% in the test on Rattus norvegicus [9].
Consider `NCCN[C@@H](c1ccc(Cl)cc1)[C@@H](O)c1ccccc1` (racemic), for which the “inhibition (INH)” value in the test with Rattus norvegicus [1] is 3%; in the test with Rattus norvegicus [2], 0%; with Rattus norvegicus [3], 12%; with Rattus norvegicus [4], 35%; in the test with Rattus norvegicus [5], 89%.
The like results for `NCCN[C@@H](c1ccccc1)[C@@H](O)c1ccc(Cl)cc1` (racemic) were, in that order, 20%, 23%, 35%, 64% and 90%.
In the same order, the values of `CC(=O)NCCN[C@@H](c1ccccc1)[C@@H](O)c1ccccc1` (racemic) are 0%, 3%, 0%, 3% and 5%.
With `C[C@@H]1C[C@H]2[C@@H]3CCC4=CC(=O)C=C[C@]4(C)[C@@]3(F)[C@@H](O)C[C@]2(C)[C@@]1(O)C(=O)CO` [DEXAMETHASONE], the “inhibition (INH)” value is 17% in the test on Rattus norvegicus [10]; 25% in the test with Rattus norvegicus [11]; 30% with Rattus norvegicus [12]; 53% with Rattus norvegicus [13]; 76% in the test on Rattus norvegicus [14]. Also, the Activity with Rattus norvegicus [15] amounted to 16%; in the test with Rattus norvegicus [16], 28%; with Rattus norvegicus [17] it was 34%; in the test with Rattus norvegicus [18], 49%.
Regarding `NCCCCN[C@@H](c1ccccc1)[C@@H](O)c1ccccc1` (racemic), the “inhibition (INH)” value with Rattus norvegicus [1] worked out at 10%; in the test on Rattus norvegicus [2] it was 5%; with Rattus norvegicus [3] it was 37%; with Rattus norvegicus [4], 54%; in the test on Rattus norvegicus [5], 87%.
On to `NCCNC(c1ccccc1)C(O)c1ccccc1` (single isomer, unassigned; (+)), for which the “inhibition (INH)” value in the test on Rattus norvegicus [2] is reported as 2%; in the test with Rattus norvegicus [3], 0%; with Rattus norvegicus [4], 29%; with Rattus norvegicus [5], 96%.
Regarding `CC12C(=O)N(CCNC(c3ccccc3)C(O)c3ccccc3)C(=O)C1(C)C1CCC2O1` (stereo not drawn), the “inhibition (INH)” value with Rattus norvegicus [19] is recorded as 0%.
Regarding `Cc1ccc([C@H](O)[C@@H](NCCN)c2ccccc2)cc1` (racemic), the “inhibition (INH)” value with Rattus norvegicus [1] is given as 12%; with Rattus norvegicus [2] it was 9%; in the test with Rattus norvegicus [3] it was 5%; in the test with Rattus norvegicus [4] it was 53%; in the test with Rattus norvegicus [5] it was 68%.
The like results for `CC(=O)NCCN(C(C)=O)[C@@H](c1ccccc1)[C@@H](OC(C)=O)c1ccccc1` (racemic) were, in that order, 6%, 13%, 7%, 13% and 0%.
The like results for `CNCCN[C@@H](c1ccccc1)[C@@H](O)c1ccccc1` (racemic) were, in that order, 15%, 20%, 20%, 6% and 26%.
The like results for `CN(CCN)[C@@H](c1ccccc1)[C@@H](O)c1ccccc1` (racemic) were, in that order, 0%, 8%, 1%, 11% and 41%.
For the molecule `CC1(C(=O)O)C2CCC(O2)C1(C)C(=O)NCCNC(c1ccccc1)C(O)c1ccccc1` (stereo not drawn), the “inhibition (INH)” value in the test with Rattus norvegicus [20] is 67%.
For `NCCN[C@@H](c1ccc(Cl)cc1)[C@@H](O)c1ccc(Cl)cc1` (racemic), the “inhibition (INH)” value is 16% in the test on Rattus norvegicus [1]; 10% in the test on Rattus norvegicus [2]; 16% in the test on Rattus norvegicus [3]; 15% in the test on Rattus norvegicus [4]; 17% in the test on Rattus norvegicus [5].
Regarding `NCCNC(c1ccccc1)C(O)c1ccccc1` (stereo in doubt; 8a), the “inhibition (INH)” value in the test with Rattus norvegicus [1] is reported as 7%; with Rattus norvegicus [2] it was 1%; in the test with Rattus norvegicus [3], 19%; with Rattus norvegicus [4], 51%; with Rattus norvegicus [5], 87%.
In the case of `CN(C)CCCN[C@@H](c1ccccc1)[C@@H](O)c1ccccc1` (racemic), the “inhibition (INH)” value is 9% in the test on Rattus norvegicus [1]; 0% with Rattus norvegicus [2]; 16% with Rattus norvegicus [3]; 9% in the test with Rattus norvegicus [4]; 32% in the test with Rattus norvegicus [5].
Turning to `NCCN[C@@H](c1ccccc1)[C@H](O)c1ccccc1` (racemic), the “inhibition (INH)” value in the test on Rattus norvegicus [2] is 7%; in the test with Rattus norvegicus [3], 9%; in the test with Rattus norvegicus [4], 56%; with Rattus norvegicus [5], 88%.

Source of the values: ChEMBL document CHEMBL3272292, “2-(2-Aminoethylamino)-1,2-diphenylethanol derivatives, a new class of topical antiinflammatory agents” (1977).
